MBD2 DNA inh: inhibitors of MBD2 binding to methylated DNA, primary screen, biochemical, TR-FRET, DNA-binding domain, human | Methyl-CpG-binding domain protein 2 (Homo sapiens), Q9UBB5 | MBD2 binding to methylated oligonucleotide | inhibition, % at 4.4 µM | hit rate 0.31% among 370,000 | AID 686964, 2013; in the data active means inhibition above about 13%
Target sequence (Q9UBB5 whole entry, looked up, the tested form may be a part): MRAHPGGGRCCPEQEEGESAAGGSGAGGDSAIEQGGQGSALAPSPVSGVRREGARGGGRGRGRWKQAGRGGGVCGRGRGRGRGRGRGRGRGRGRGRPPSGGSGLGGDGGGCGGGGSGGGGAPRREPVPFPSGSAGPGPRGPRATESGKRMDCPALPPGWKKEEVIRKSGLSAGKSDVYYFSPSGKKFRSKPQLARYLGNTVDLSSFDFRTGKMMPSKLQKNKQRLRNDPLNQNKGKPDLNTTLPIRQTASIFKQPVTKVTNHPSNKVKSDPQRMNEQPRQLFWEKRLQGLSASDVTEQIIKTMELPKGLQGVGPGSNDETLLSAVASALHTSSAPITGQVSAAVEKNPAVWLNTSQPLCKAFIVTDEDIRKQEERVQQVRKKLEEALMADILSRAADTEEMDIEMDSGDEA
LEDGF integ inh: blockers of LEDGF/p75-dependent integrase strand transfer – biochemical, TR-FRET, high throughput, primary screen | hit rate 0.64% among 370,000 | TR-FRET IN-LEDGF/p75 DNA integration, Eu/Cy5 | AID 743269, 2014 | inhibition, % at 3.7 µM;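 active means inhibition above the screen-wide mean plus 3 SD, cut at about 13% in these data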;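 further: signal is the Cy5 over europium emission ratio at 671 and 618 nm; 0% = plate median of compound wells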
CASP6 VEID inh: human caspase-6 inhibitors, primary screen, biochemical, VEID-R110 fluorescence, single point, set 2. inhibition, % at 12.5 µM. purified caspase-6, Z-VEID-R110 cleavage fluorescence. hit rate 0.53% among 350,000;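 active means mean inhibition across replicates at least about 35%, with every replicate also reaching that limit, limit read from the data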;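 further: 0% = median of neutral control wells and 100% = no fluorescence left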
TDP2 absorb: human TDP2 enzyme inhibitors, primary screen, biochemical, epi absorbance, recombinant enzyme; T5PNP hydrolysis, p-nitrophenol absorbance 415 nm; inhibition, % at 12.8 µM; hit rate 0.34% among 370,000;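 active means inhibition above the mean of all tested compounds plus 3 SD, set per campaign, cut at about 25% in these data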;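 further: 0% = DMSO with enzyme and 100% = buffer with substrate but no TDP2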
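System – recombinant human TDP2 · Amount – 120 nM TDP2 per well · Buffer or medium – Mg2+-containing Tris-HCl buffer, pH 7.5 · Reagent – T5PNP substrate, 5 mM · Dosing – 12.8 µM single point, 1% DMSO · Incubation – 2 h at 37 °C · Measured by – epi absorbance · Read-out basis – percent inhibition · Benchmarks – high control without enzyme, low control DMSO plus TDP2 · Repeats – singlicate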
NSD2 inh: NSD2 histone methyltransferase inhibitors, primary screen, biochemical, AlphaScreen, single concentration, set 2 | Histone-lysine N-methyltransferase NSD2 (Homo sapiens), O96028 | NSD2 peptide methylation, 120 min | inhibition, % at 12.5 µM | hit rate 0.54% among 310,000 | AID 743445, 2014; in the data active means inhibition above about 50%
UHRF1 MBD2 ctr: UHRF1 methylated DNA binding inhibitors, primary screen, counter-screen for MBD2 inhibitor project, biochemical, TR-FRET, human UHRF1, single concentration | E3 ubiquitin-protein ligase UHRF1 (Homo sapiens), Q96T88 | UHRF1 binding to methylated oligo | inhibition, % at 4.4 µM | hit rate 0.75% among 370,000 | AID 687016, 2013; in the data active means inhibition above about 21%;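 further: UHRF1 SRA domain binding a hemimethylated CpG hairpin DNA probe; 0% = median of test compound wells and 100% = reference inhibitor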
* marks the source's active call; other numbers are inactive results. This is a sample that favours compounds with a hit; in the whole collection about 1.9% have one here.

`COCCCNc1nc2nonc2nc1N1CCN2CCCC2C1` (stereo not drawn) gave MBD2 DNA inh -4.1, LEDGF integ inh -5.2, CASP6 VEID inh 0.1, TDP2 absorb -7.2, NSD2 inh -1.6 and UHRF1 MBD2 ctr -1.2.
Screening CCOC(=O)/C=C(\C)Sc1cc(O)c2ccccc2c1O returned MBD2 DNA inh -3.5, LEDGF integ inh 28.9*, CASP6 VEID inh 94.0*, TDP2 absorb 58.5* and UHRF1 MBD2 ctr 6.7.
`C[C@@H]1CN([C@@H](C)CO)C(=O)Cc2cc(NS(=O)(=O)c3cccs3)ccc2O[C@@H]1CN(C)S(C)(=O)=O` gave CASP6 VEID inh 0.1.
`CCOC(=O)C1CCCN(S(=O)(=O)c2ccc(S(=O)(=O)N3CCCC3)cc2)C1` (stereo not drawn) gave MBD2 DNA inh -4.3, LEDGF integ inh -2.4, CASP6 VEID inh 1.5, TDP2 absorb 0.5, NSD2 inh -4.7 and UHRF1 MBD2 ctr 4.0.
`Cn1cnc(S(=O)(=O)N2CC[C@@H]3[C@H]2c2cc(C#Cc4ccccc4F)ccc2N[C@@H]3CO)c1` gave CASP6 VEID inh 2.3.
Screening NC(=O)c1ncn([C@@H]2O[C@H](CNCc3cccc4c3sc3ccccc34)[C@@H](O)[C@H]2O)n1 returned MBD2 DNA inh 8.6, LEDGF integ inh -2.2, CASP6 VEID inh 3.1, TDP2 absorb -3.9 and UHRF1 MBD2 ctr 21.5*.
CCN(CC)S(=O)(=O)c1ccc(C(=O)NNC(=O)C2COc3ccccc3O2)cc1 (stereo not drawn) was read as MBD2 DNA inh -2.2, LEDGF integ inh 5.9, CASP6 VEID inh -2.6, TDP2 absorb 4.1, NSD2 inh 2.4 and UHRF1 MBD2 ctr -1.1.
`CC(C)NC(=O)Nc1cccc2c1O[C@H](CN(C)Cc1ccc(Cl)c(Cl)c1)[C@H](C)CN([C@H](C)CO)C2=O` gave CASP6 VEID inh 1.2.
`C[C@H]1CCCCO[C@H](CN(C)C(=O)Nc2ccc(F)cc2)[C@@H](C)CN([C@@H](C)CO)C(=O)c2cc(NC(=O)Cc3ccccc3)ccc2O1` gave CASP6 VEID inh 43.1*.
`COC(=O)CC1OCC=C2CN3CCC45C6=CC(=O)C(=O)C([N+](=O)[O-])=C6NC4C1C2CC35` (stereo not drawn) gave MBD2 DNA inh 16.1*, LEDGF integ inh -2.7, CASP6 VEID inh 69.4*, TDP2 absorb 67.7* and UHRF1 MBD2 ctr 19.5.
Screening Cc1cc(C)c2sc(NNC(=O)c3ccc(S(=O)(=O)N4CCc5ccccc5C4)cc3)nc2c1 returned MBD2 DNA inh 1.4, LEDGF integ inh 18.7*, CASP6 VEID inh 1.1, TDP2 absorb -4.0 and UHRF1 MBD2 ctr -2.1.
`CCS(=O)(=O)Nc1ccc2c(c1)C(=O)N(C)C[C@H](OC)[C@H](C)CN[C@@H](C)CO2` gave CASP6 VEID inh -5.6.
`CCc1nnc(NS(=O)(=O)c2ccc(N=Cc3c(C)[nH]n(-c4ccc(Cl)cc4)c3=O)cc2)s1` gave MBD2 DNA inh -3.9, LEDGF integ inh 2.9, TDP2 absorb 12.7, NSD2 inh 11.5 and UHRF1 MBD2 ctr -5.4.
`Cc1cccc(NC(=O)C2(c3ccccc3)CC2(Cl)Cl)c1` (stereo not drawn) gave MBD2 DNA inh 0.1, LEDGF integ inh -2.0, TDP2 absorb -12.0, NSD2 inh -8.3 and UHRF1 MBD2 ctr 2.1.
For O=C1ON=C(c2ccc(Cl)cc2)/C1=C/c1ccc(O)cc1 the results were MBD2 DNA inh 2.1, LEDGF integ inh 2.2, CASP6 VEID inh 15.5, TDP2 absorb 10.1, NSD2 inh 0.8 and UHRF1 MBD2 ctr 1.5.
`O=C(COc1ccc(Br)cc1)NNC(=O)c1cc(S(=O)(=O)N2CCOCC2)ccc1Cl` gave MBD2 DNA inh -3.0, LEDGF integ inh 35.3*, CASP6 VEID inh 3.7, TDP2 absorb -1.2, NSD2 inh 1.0 and UHRF1 MBD2 ctr -1.6.

Screens (PubChem)
